# Measurements: ChEMBL document CHEMBL4334439, “Discovery, Optimization, and Target Identification of Novel Potent Broad-Spectrum Antiviral Inhibitors” (J Med Chem, 2019)
# Columns and labels:
# [1] = test system: Hepatitis C virus; assay: Antiviral activity against GFP-fused HCV JFH-1 harboring K78E/E2-G451R/NS3-M260K/NS5A-T462I mutant infected in human Huh7.5.1 cells assessed as reduction in viral infection at 10 uM preincubated for 2 hrs followed by viral infection and measured after 48 hrs by epifluorescence microscopic analysis relative to control; format: functional, Hepacivirus hominis; set-up: scale not given: the % may be the effect or the level left
# Outline: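 Primary screen at 10 μM. Huh7.5.1 cells were pretreated 2 h, then infected with GFP-HCV (MOI 1). GFP intensity was checked by fluorescence microscopy at 48 h. Hits needed over 50% fluorescence decay before dose-response retesting.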
# [2] = Cytotoxicity against human Huh7.5.1 cells assessed as decrease in cell viability after 48 hrs by WST1 assay; format: cell-based
# Outline: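 Cells seeded at 1 × 10^4 per well and cultured overnight at 37 °C, then incubated 48 h with serially diluted compounds. Viability read with WST-1 reagent as absorbance at OD450/OD630.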
# [3] = Selectivity index, ratio of CC50 for human Huh7.5.1 cells to EC50 for EGFP-fused HCV JFH-1 harboring K78E/E2-G451R/NS3-M260K/NS5A-T462I mutant infected in human Huh7.5.1 cells; format: toxicity, cell-based; settings: read-out: Ratio CC50/EC50
# [4] = test system: Hepatitis C virus; assay: Antiviral activity against EGFP-fused HCV JFH-1 harboring K78E/E2-G451R/NS3-M260K/NS5A-T462I mutant infected in human Huh7.5.1 cells assessed as reduction in viral RNA level after 2 days by qRT-PCR analysis; format: functional, organism-based, Hepacivirus hominis; settings: JFH-1, Huh-7.5.1, 48 h
# Outline: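 Huh7.5.1 cells at 1×10^4/well, grown overnight at 37 °C. HCVcc was mixed with serially diluted compound (top 30 or 6 μM), given alone or with the named drug, and added to the cells. Viral RNA was read by qRT-PCR after 2 days. EC50 is the concentration giving 50% RNA reduction.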
# [5] = Inhibition of C-terminal 6-His tagged recombinant human DHODH N-terminal domain delta29 mutant expressed in Escherichia coli BL21(DE3) using dihydroorotate as substrate measured every 30 secs for 6 mins by DCIP dye based assay
# Outline: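 Enzyme purified by HisTrap then size exclusion. Reaction started with 500 μM dihydroorotate. DCIP decrease read at 600 nm. Inhibition = (1 − Vi/V0) × 100. IC50 from 8–9 concentrations in triplicate by sigmoidal fit.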
# [6] = test system: Hepatitis C virus; assay: Antiviral activity against HCV JFH-1 harboring K78E/E2-G451R/NS3-M260K/NS5A-T462I mutant infected in human Huh7.5.1 cells after 2 days by renilla luciferase reporter gene assay; format: functional, organism-based, Hepacivirus hominis; settings: JFH-1, Huh-7.5.1, 48 h
# Outline: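 Renilla luciferase reporter HCVcc (hRluc inserted in NS5A, aa 399/400) came from electroporated Huh7.5.1 supernatant. Virus plus serially diluted compound (top 30 or 6 μM) was added to Huh7.5.1 cells (1×10^4/well) and luminescence read. EC50 is 50% luminescence reduction.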
SMILES,Activity [1] [%],CC50 at 48 h [2] [µM],selectivity ratio [3],EC50 [4] [µM],IC50 [5] [µM],EC50 [6] [µM]
Cc1c(-c2ccc(Cc3ccc(C(C)(O)C(F)(F)F)cc3)cc2)[nH]c2cccc(F)c2c1=O (centres undefined),>50,> 2.5,> 23,0.11,–,–
Cc1c(-c2ccc(Cc3ccc(SC(F)(F)F)cc3)cc2)[nH]c2c(F)cccc2c1=O,>50,> 5,> 3,1.85,–,–
Cc1c(-c2ccc(Cc3ccc(N4CCOCC4)cc3)cc2)[nH]c2cccc(F)c2c1=O,>50,> 10,> 3,3.65,–,–
Cc1c(-c2ccc(Cc3ccc(C(O)C(F)(F)F)cc3)cc2)[nH]c2cccc(F)c2c1=O (centres undefined),>50,> 10,> 3,3.49,–,–
Cc1c(-c2ccc(-c3ccc(SC(F)(F)F)cc3)cc2)[nH]c2cccc(F)c2c1=O,>50,> 10,> 4,2.33,–,–
CCN(CC)CCOc1ccc(-c2[nH]c3cccc(F)c3c(=O)c2C)cc1,>50,> 100,> 4,25.6,–,–
CCNc1ccc(Oc2ccc(-c3[nH]c4cccc(F)c4c(=O)c3C)cc2F)cc1,>50,> 10,> 58,0.17,–,–
Cc1c(-c2ccc(Cc3ccc(Cl)cc3)cc2)[nH]c2cccc(F)c2c1=O,>50,> 10,> 2,4.4,–,–
Cc1c(-c2ccc(CNC(=O)c3ccc(SC(F)(F)F)cc3)cc2)[nH]c2cccc(F)c2c1=O,>50,> 50,> 5,11.1,–,–
Cc1c(-c2ccc(Cc3ccc(S(F)(F)(F)(F)F)cc3)cc2)[nH]c2cccc(F)c2c1=O,>50,> 5,> 7,0.73,–,–
Cc1c(-c2ccc(Cc3ccc(S(=O)(=O)C(F)(F)F)cc3)cc2)[nH]c2cccc(F)c2c1=O,>50,> 2.5,> 2,1.76,–,–
Cc1c(-c2ccc(Oc3ccc(N(C)C)cc3)c(F)c2)[nH]c2cccc(F)c2c1=O,>50,> 10,> 10,1.05,–,–
Cc1c(-c2ccc(Cc3ccc(OCC(F)(F)F)cc3)cc2)[nH]c2cccc(F)c2c1=O,>50,> 5,> 6,0.84,–,–
Cc1c(-c2ccc(Oc3ccc(N4CCNCC4)cc3)c(F)c2)[nH]c2cccc(F)c2c1=O,>50,> 10,> 4,2.57,–,–
Cc1c(-c2ccc(Cc3ccc([S+]([O-])C(F)(F)F)cc3)cc2)[nH]c2cccc(F)c2c1=O (centres undefined),>50,> 5,> 7,0.76,–,–
Cc1c(-c2ccc(Cc3ccc(OC(F)F)cc3)cc2)[nH]c2cccc(F)c2c1=O,>50,> 5,> 5,1.01,–,–
CCCN(CC)c1ccc(Oc2ccc(-c3[nH]c4cccc(F)c4c(=O)c3C)cc2F)cc1,>50,> 10,> 151,0.066,–,–
Cc1c(-c2ccc(Cc3ccc(SC(F)(F)F)cc3)cc2)[nH]c2cccc(F)c2c1=O,>50,> 10,> 27,0.36 to 1.56,–,–

SMILES,Activity [1] [%],CC50 at 48 h [2] [µM],selectivity ratio [3],EC50 [4] [µM],IC50 [5] [µM],EC50 [6] [µM]
CN=S(=O)(c1ccc(Cc2ccc(-c3[nH]c4cccc(F)c4c(=O)c3C)cc2)cc1)C(F)(F)F (centres undefined),>50,> 10,> 2,5.39,–,–
COc1ccc(Cc2ccc(-c3[nH]c4cccc(F)c4c(=O)c3C)cc2)cc1,>50,> 10,> 5,2.17,–,–
Cc1c(-c2ccc(Cc3ccc(OC(F)(F)F)cc3)cc2)[nH]c2cccc(F)c2c1=O,>50,> 10,> 6,0.36 to 1.56,–,–
Cc1c(-c2ccc(Cc3ccc(S(=N)(=O)C(F)(F)F)cc3)cc2)[nH]c2cccc(F)c2c1=O (centres undefined),>50,> 10,> 7,1.42,–,–
C#CCCC1(CCN(CC)c2ccc(Oc3ccc(-c4[nH]c5cccc(F)c5c(=O)c4C)cc3F)cc2)N=N1,>50,–,–,0.008,0.25,–
Cc1c(-c2ccc(OCCCN3CCOCC3)cc2)[nH]c2cccc(F)c2c1=O,>50,> 100,> 4,28.1,–,–
Cc1c(-c2ccc(Oc3ccc(SC(F)(F)F)cc3)c(F)c2)[nH]c2cccc(F)c2c1=O,>50,> 10,> 27,0.36,–,–
Cc1c(-c2ccc(Cc3ccc(C(C)(C)C)cc3)cc2)[nH]c2cccc(F)c2c1=O,>50,> 5,> 17,0.29,–,–
C#CCCC1(CCN(CC)c2ccc(Oc3ccc(-c4nc5cccc(F)c5c(OC)c4C)cc3F)cc2)N=N1,>50,–,–,> 5,1.03,–
Cc1c(-c2ccc(Cc3ccc(SC(F)(F)F)cc3)cc2)[nH]c2cc(F)ccc2c1=O,>50,> 5,> 5,0.97,–,–
CC(C)OC(=O)[C@H](C)N[P@](=O)(OC[C@H]1O[C@@H](n2ccc(=O)[nH]c2=O)[C@](C)(F)[C@@H]1O)Oc1ccccc1 [SOFOSBUVIR],–,–,–,–,–,0.17
Cc1c(-c2ccc(OCCN3CCCCC3)cc2)[nH]c2cccc(F)c2c1=O,>50,> 100,> 6,16.6,–,–
Cc1c(-c2ccc(Oc3ccc(N4CCCC4)cc3)c(F)c2)[nH]c2cccc(F)c2c1=O,>50,> 10,> 285,0.035,–,–
CCN(C)c1ccc(Oc2ccc(-c3[nH]c4cccc(F)c4c(=O)c3C)cc2F)cc1,>50,> 10,> 42,0.24,–,–
Cc1c(-c2ccc(Oc3ccc(N4CCCCC4)cc3)c(F)c2)[nH]c2cccc(F)c2c1=O,>50,> 10,> 100,0.1,–,–
Cc1c(-c2ccc(Cc3ccc(SC(F)(F)F)cc3)cc2)[nH]c2ccc(F)cc2c1=O,>50,> 10,> 4,2.48,–,–
Cc1c(-c2ccc(Cc3ccc(N4CCCCC4)cc3)cc2)[nH]c2cccc(F)c2c1=O,>50,> 10,> 5,1.92,–,–
Cc1c(-c2ccc(COc3ccc(SC(F)(F)F)cc3)cc2)[nH]c2cccc(F)c2c1=O,>50,> 10,> 6,1.59,–,–
